According to ChEMBL document CHEMBL2407075, “Sulphonamido-quinoxalines: search for anticancer agent” (Eur J Med Chem, 2013):

Legend:
Format in all cases: functional
[1] = tested on: IGROV-1; assay: Growth inhibition of human IGROV1 cells assessed as cell growth at 10^-8 M after 48 hrs by sulforhodamine B assay; conditions: IGROV-1, 48 h, read-out: Activity
[2] = tested on: K562; assay: Growth inhibition of human K562 cells assessed as cell growth at 10^-6 M after 48 hrs by sulforhodamine B assay; conditions: K562, 48 h, read-out: Activity
[3] = tested on: HOP-92; assay: Growth inhibition of human HOP92 cells assessed as cell growth at 10^-6 M after 48 hrs by sulforhodamine B assay; conditions: HOP-92, 48 h, read-out: Activity
Procedure, shortened: (§1)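 Five-dose screen at NCI. Cells in RPMI 1640 with 5% FBS and 2 mM L-glutamine, seeded at 5000–40,000 cells/well and grown 24 h at 37 °C, 5% CO2 before dosing, with time-zero plates TCA-fixed. Drug diluted from DMSO stock to 0.01, 0.1, 1, 10 and 100 µM final, 48 h. Cells fixed with cold TCA (10% final), stained with 0.4% SRB and read at 515 nm. Percent growth from Tz, control and test absorbances; GI50, TGI and LC50 from dose-response curves.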

[4] = tested on: A498; assay: Growth inhibition of human A498 cells assessed as cell growth at 10^-4 M after 48 hrs by sulforhodamine B assay; conditions: A498, 48 h, read-out: Activity
Procedure, shortened: (§2)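 Five-dose NCI-60 run (0.01, 0.1, 1, 10 and 100 µM, as 10-fold dilutions from a DMSO stock made at 400× the top final level). Cells were grown in RPMI 1640 with 5% FBS and 2 mM glutamine and plated for 24 h. They were then exposed for 48 h at 37 °C and 5% CO2. TCA fixation was followed by SRB staining with A515 read-out. Percent growth was taken relative to time-zero and control plates.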

[5] = tested on: PC-3; assay: Growth inhibition of human PC3 cells assessed as cell growth at 10^-6 M after 48 hrs by sulforhodamine B assay; conditions: PC-3, 48 h, read-out: Activity
[6] = tested on: SK-MEL-28; assay: Growth inhibition of human SK-MEL-28 cells assessed as cell growth at 10^-6 M after 48 hrs by sulforhodamine B assay; conditions: SK-MEL-28, 48 h, read-out: Activity
[7] = tested on: SR; assay: Growth inhibition of human SR cells assessed as cell growth at 10^-4 M after 48 hrs by sulforhodamine B assay; conditions: read-out: Activity
[8] = tested on: UACC-62; assay: Growth inhibition of human UACC62 cells assessed as cell growth at 10^-6 M after 48 hrs by sulforhodamine B assay; conditions: UACC-62, 48 h, read-out: Activity
[9] = tested on: MCF7; assay: Growth inhibition of human MCF7 cells assessed as cell growth at 10^-4 M after 48 hrs by sulforhodamine B assay; conditions: MCF7, 48 h, read-out: Activity
[10] = tested on: OVCAR-4; assay: Growth inhibition of human OVCAR4 cells after 48 hrs by sulforhodamine B assay; conditions: OVCAR-4, 48 h; for CC50: read-out: LC50 (the source's name)
Procedure, shortened: (§3)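 Five-dose NCI 60 screen at 0.01, 0.1, 1, 10 and 100 µM, 48 h exposure after 24 h preincubation, in RPMI 1640 with 5% FBS and 2 mM glutamine. Fixed with TCA (10% final for adherent cells, 16% for suspension cells), stained with SRB, A515 read. Percent growth uses time-zero (Tz), control and treated plates. GI50, TGI and LC50 are read from the dose-response curves.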

[11] = tested on: A549; assay: Growth inhibition of human A549/ATCC cells assessed as cell growth at 10^-4 M after 48 hrs by sulforhodamine B assay; conditions: A549, 48 h, read-out: Activity; procedure, shortened: as §2
[12] = tested on: KM12; assay: Growth inhibition of human KM12 cells assessed as cell growth at 10^-4 M after 48 hrs by sulforhodamine B assay; conditions: KM12, 48 h, read-out: Activity
[13] = tested on: NCI-H226; assay: Growth inhibition of human NCI-H226 cells assessed as cell growth at 10^-6 M after 48 hrs by sulforhodamine B assay; conditions: NCI-H226, 48 h, read-out: Activity
[14] = tested on: MOLT-4; assay: Growth inhibition of human MOLT4 cells assessed as cell growth at 10^-8 M after 48 hrs by sulforhodamine B assay; conditions: MOLT-4, 48 h, read-out: Activity
[15] = tested on: HOP-92; assay: Growth inhibition of human HOP92 cells assessed as cell growth at 10^-7 M after 48 hrs by sulforhodamine B assay; conditions: HOP-92, 48 h, read-out: Activity; procedure, shortened: as §1
[16] = tested on: SK-OV-3; assay: Growth inhibition of human SKOV3 cells after 48 hrs by sulforhodamine B assay; conditions: SK-OV-3, 48 h; for CC50: read-out: LC50 (the source's name); procedure, shortened: as §3
[17] = tested on: ACHN; assay: Growth inhibition of human ACHN cells assessed as cell growth at 10^-8 M after 48 hrs by sulforhodamine B assay; conditions: read-out: Activity; procedure, shortened: as §2
[18] = tested on: OVCAR-8; assay: Growth inhibition of human OVCAR8 cells assessed as cell growth at 10^-7 M after 48 hrs by sulforhodamine B assay; conditions: OVCAR-8, 48 h, read-out: Activity
[19] = tested on: NCI-H460; assay: Growth inhibition of human NCI-H460 cells assessed as cell growth at 10^-6 M after 48 hrs by sulforhodamine B assay; conditions: NCI-H460, 48 h, read-out: Activity
[20] = Growth inhibition of human HCC2998 cells assessed as cell growth at 10^-8 M after 48 hrs by sulforhodamine B assay; conditions: HCC 2998, 48 h, read-out: Activity; procedure, shortened: as §1
[21] = tested on: Malme-3M; assay: Growth inhibition of human MALME-3M cells assessed as cell growth at 10^-5 M after 48 hrs by sulforhodamine B assay; conditions: read-out: Activity
[22] = tested on: A498; assay: Growth inhibition of human A498 cells assessed as cell growth at 10^-5 M after 48 hrs by sulforhodamine B assay; conditions: A498, 48 h, read-out: Activity; procedure, shortened: as §2
[23] = tested on: SF-268; assay: Growth inhibition of human SF268 cells assessed as cell growth at 10^-5 M after 48 hrs by sulforhodamine B assay; conditions: SF-268, 48 h, read-out: Activity
[24] = tested on: HT-29; assay: Growth inhibition of human HT-29 cells assessed as cell growth at 10^-8 M after 48 hrs by sulforhodamine B assay; conditions: HT-29, 48 h, read-out: Activity; procedure, shortened: as §1
[25] = tested on: OVCAR-5; assay: Growth inhibition of human OVCAR5 cells assessed as cell growth at 10^-4 M after 48 hrs by sulforhodamine B assay; conditions: OVCAR-5, 48 h, read-out: Activity
[26] = tested on: COLO 205; assay: Growth inhibition of human COLO205 cells assessed as cell growth at 10^-7 M after 48 hrs by sulforhodamine B assay; conditions: COLO 205, 48 h, read-out: Activity; procedure, shortened: as §2
[27] = tested on: 786-0; assay: Growth inhibition of human 786-0 cells after 48 hrs by sulforhodamine B assay; conditions: 786-0, 48 h, read-out: LC50 (the source's name)
Procedure, shortened: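 Adherent cells in RPMI 1640 with 5% FBS and 2 mM L-glutamine were plated at 5000–40,000 cells/well and grown 24 h. Five concentrations (0.01–100 µM, DMSO stock) were added for 48 h at 37 °C. Cells were fixed with cold TCA (10% final) and stained with SRB, read at 515 nm. GI50 came from log concentration–growth curves against time-zero and control plates.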

[28] = tested on: MCF7; assay: Growth inhibition of human MCF7 cells assessed as cell growth at 10^-7 M after 48 hrs by sulforhodamine B assay; conditions: MCF7, 48 h, read-out: Activity

O=S(=O)(Nc1ccc(Cl)cc1)c1ccc2nc(-c3ccccc3)c(-c3ccccc3)nc2c1
growth at 0.01 µM [1]: 102%
growth at 1 µM [2]: 95%
growth at 1 µM [3]: 78%
growth at 100 µM [4]: 61%
growth at 1 µM [5]: 63%
growth at 1 µM [6]: 91%
growth at 100 µM [7]: 50%
growth at 1 µM [8]: 76%
growth at 100 µM [9]: 76%
TGI [10]: > 100 µM
CC50 [10]: > 100 µM
growth at 100 µM [11]: 73%
growth at 100 µM [12]: 71%
growth at 1 µM [13]: 101%
growth at 0.01 µM [14]: 97%
growth at 0.1 µM [15]: 92%
TGI [16]: > 100 µM
CC50 [16]: > 100 µM
growth at 0.01 µM [17]: 102%
growth at 0.1 µM [18]: 101%
growth at 1 µM [19]: 94%
growth at 0.01 µM [20]: 99%
growth at 10 µM [21]: -43%
growth at 10 µM [22]: -5%
growth at 10 µM [23]: 27%
growth at 0.01 µM [24]: 100%
growth at 100 µM [25]: 90%
growth at 0.1 µM [26]: 101%
CC50 [27]: > 100 µM
growth at 0.1 µM [28]: 95%

O=S(=O)(Nc1ccccn1)c1ccc2nc(-c3ccccc3)c(-c3ccccc3)nc2c1
growth at 0.01 µM [1]: 103%
growth at 1 µM [2]: 82%
growth at 1 µM [3]: 77%
growth at 100 µM [4]: 49%
growth at 1 µM [5]: 60%
growth at 1 µM [6]: 96%
growth at 100 µM [7]: 18%
growth at 1 µM [8]: 75%
growth at 100 µM [9]: 40%
GI50 [10]: 2.79 µM
TGI [10]: > 100 µM
CC50 [10]: > 100 µM
growth at 100 µM [11]: 51%
growth at 100 µM [12]: 53%
growth at 1 µM [13]: 96%
growth at 0.01 µM [14]: 96%
growth at 0.1 µM [15]: 92%
GI50 [16]: 3.58 µM
TGI [16]: > 100 µM
CC50 [16]: > 100 µM
growth at 0.01 µM [17]: 99%
growth at 0.1 µM [18]: 97%
growth at 1 µM [19]: 94%
growth at 0.01 µM [20]: 99%
growth at 10 µM [21]: -40%
growth at 10 µM [22]: -8%
growth at 10 µM [23]: 27%
growth at 0.01 µM [24]: 102%
growth at 100 µM [25]: 99%
growth at 0.1 µM [26]: 98%
CC50 [27]: > 100 µM
growth at 0.1 µM [28]: 96%
